Test results from ChEMBL document CHEMBL1152865, “Synthesis and antimycobacterial activities of novel 6-nitroquinolone-3-carboxylic acids” (Eur J Med Chem, 2009).
Values after ≈ are worked out from the molar mass of the structure shown.

system: Mycobacterium tuberculosis; experiment: Antibacterial activity against Mycobacterium tuberculosis H37Rv by agar dilution method; type: functional
Summary of the method: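 Agar dilution in Middlebrook 7H11 agar supplemented with OADC, following an approach similar to NCCLS guidance. MIC determined in duplicate.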

Row | SMILES | MIC
1 | O=C(O)c1cn(C2CC2)c2cc(N3CCN(C(c4ccccc4)c4ccc(Cl)cc4)CC3)c([N+](=O)[O-])cc2c1=O (stereo unspecified) | 5.59 µM (≈ 3.12 µg/mL)
2 | O=C(O)c1cn(-c2ccc(F)cc2)c2cc(N3CCN(C(=O)c4ccco4)CC3)c([N+](=O)[O-])cc2c1=O | 6.18 µM (≈ 3.13 µg/mL)
3 | CC(C)(C)n1cc(C(=O)O)c(=O)c2cc([N+](=O)[O-])c(N3CCC(N4CCCCC4)CC3)cc21 | 6.86 µM (≈ 3.13 µg/mL)
4 | CC1CN(c2cc3c(cc2[N+](=O)[O-])c(=O)c(C(=O)O)cn3C(C)(C)C)CC(C)O1 (stereo unspecified) | 7.76 µM (≈ 3.13 µg/mL)
5 | CC(C)(C)n1cc(C(=O)O)c(=O)c2cc([N+](=O)[O-])c(N3CCC(O)(c4ccc(Cl)cc4)CC3)cc21 | 6.26 µM (≈ 3.13 µg/mL)
6 | CCN(CC)C(=O)C1CCCN(c2cc3c(cc2[N+](=O)[O-])c(=O)c(C(=O)O)cn3-c2ccc(F)cc2)C1 (stereo unspecified) | 6.13 µM (≈ 3.13 µg/mL)
7 | COc1ccc(CC2C3=C(CCCC3)CCN2c2cc3c(cc2[N+](=O)[O-])c(=O)c(C(=O)O)cn3C2CC2)cc1 (stereo unspecified) | 3.04 µM (≈ 1.61 µg/mL)
8 | CC(C)(C)n1cc(C(=O)O)c(=O)c2cc([N+](=O)[O-])c(N3CCC(n4c(=O)[nH]c5cc(Cl)ccc54)CC3)cc21 | 5.79 µM (≈ 3.13 µg/mL)
9 | CC(C)(C)n1cc(C(=O)O)c(=O)c2cc([N+](=O)[O-])c(N3CCC4(CC3)OCCO4)cc21 | 7.45 µM (≈ 3.21 µg/mL)
10 | CCN(CC)C(=O)C1CCCN(c2cc3c(cc2[N+](=O)[O-])c(=O)c(C(=O)O)cn3C(C)(C)C)C1 (stereo unspecified) | 6.62 µM (≈ 3.13 µg/mL)
11 | O=C(O)c1cn(C2CC2)c2cc(N3CCC4(CC3)OCCO4)c([N+](=O)[O-])cc2c1=O | 3.76 µM (≈ 1.56 µg/mL)
12 | O=C(O)c1cn(-c2ccc(F)cc2)c2cc(N3CCC4(CC3)OCCO4)c([N+](=O)[O-])cc2c1=O | 6.67 µM (≈ 3.13 µg/mL)
13 | O=C(O)c1cn(C2CC2)c2cc(N3CCN(C(=O)C4COc5ccccc5O4)CC3)c([N+](=O)[O-])cc2c1=O (stereo unspecified) | 2.99 µM (≈ 1.56 µg/mL)
14 | COc1ccc(CC2C3=C(CCCC3)CCN2c2cc3c(cc2[N+](=O)[O-])c(=O)c(C(=O)O)cn3-c2ccc(F)cc2)cc1 (stereo unspecified) | 5.36 µM (≈ 3.13 µg/mL)
15 | O=C(O)c1cn(-c2ccc(F)cc2)c2cc(N3CCC(n4c(=O)[nH]c5cc(Cl)ccc54)CC3)c([N+](=O)[O-])cc2c1=O | 5.42 µM (≈ 3.13 µg/mL)
16 | CC(C)(C)n1cc(C(=O)O)c(=O)c2cc([N+](=O)[O-])c(N3CCN(Cc4ccc5c(c4)OCO5)CC3)cc21 | 3.07 µM (≈ 1.56 µg/mL)
17 | O=C(O)c1cn2c(n1)CN(c1cc3c(cc1[N+](=O)[O-])c(=O)c(C(=O)O)cn3-c1ccc(F)cc1)CC2 | 12.7 µM (≈ 6.25 µg/mL)
18 | COc1ccc(CC2C3=C(CCCC3)CCN2c2cc3c(cc2[N+](=O)[O-])c(=O)c(C(=O)O)cn3C(C)(C)C)cc1 (stereo unspecified) | 5.74 µM (≈ 3.13 µg/mL)
19 | CN1CCN(c2cc3c(cc2[N+](=O)[O-])c(=O)c(C(=O)O)cn3C(C)(C)C)CC1c1ccccc1 (stereo unspecified) | 16.1 µM (≈ 7.47 µg/mL)
20 | O=C(O)c1cn(C2CC2)c2cc(N3CCSCC3)c([N+](=O)[O-])cc2c1=O | 4.17 µM (≈ 1.57 µg/mL)
21 | CCN(CC)C(=O)C1CCCN(c2cc3c(cc2[N+](=O)[O-])c(=O)c(C(=O)O)cn3C2CC2)C1 (stereo unspecified) | 3.42 µM (≈ 1.56 µg/mL)
22 | O=C(O)c1cn(-c2ccc(F)cc2)c2cc(N3CCC(O)(c4ccc(Cl)cc4)CC3)c([N+](=O)[O-])cc2c1=O | 5.82 µM (≈ 3.13 µg/mL)
23 | CC(C)(C)n1cc(C(=O)O)c(=O)c2cc([N+](=O)[O-])c(N3CCN(C(=O)C4COc5ccccc5O4)CC3)cc21 (stereo unspecified) | 5.83 µM (≈ 3.13 µg/mL)

system: Mycolicibacterium smegmatis; experiment: Antibacterial activity against Mycobacterium smegmatis ATCC 14468 by agar dilution method; type: functional
Summary of the method: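 Agar dilution on Middlebrook 7H11 agar with OADC supplement, following an NCCLS-type procedure; MIC read in duplicate.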

Row | SMILES | MIC
24 | O=C(O)c1cn(C2CC2)c2cc(N3CCN(C(c4ccccc4)c4ccc(Cl)cc4)CC3)c([N+](=O)[O-])cc2c1=O (stereo unspecified) | 5.59 µM (≈ 3.12 µg/mL)
25 | O=C(O)c1cn(-c2ccc(F)cc2)c2cc(N3CCN(C(=O)c4ccco4)CC3)c([N+](=O)[O-])cc2c1=O | 24.7 µM (≈ 12.5 µg/mL)
26 | CC(C)(C)n1cc(C(=O)O)c(=O)c2cc([N+](=O)[O-])c(N3CCC(N4CCCCC4)CC3)cc21 | 27.4 µM (≈ 12.5 µg/mL)
27 | CC1CN(c2cc3c(cc2[N+](=O)[O-])c(=O)c(C(=O)O)cn3C(C)(C)C)CC(C)O1 (stereo unspecified) | 31 µM (≈ 12.5 µg/mL)
28 | CC(C)(C)n1cc(C(=O)O)c(=O)c2cc([N+](=O)[O-])c(N3CCC(O)(c4ccc(Cl)cc4)CC3)cc21 | 25 µM (≈ 12.5 µg/mL)
29 | CCN(CC)C(=O)C1CCCN(c2cc3c(cc2[N+](=O)[O-])c(=O)c(C(=O)O)cn3-c2ccc(F)cc2)C1 (stereo unspecified) | 24.5 µM (≈ 12.5 µg/mL)
30 | COc1ccc(CC2C3=C(CCCC3)CCN2c2cc3c(cc2[N+](=O)[O-])c(=O)c(C(=O)O)cn3C2CC2)cc1 (stereo unspecified) | 24.3 µM (≈ 12.9 µg/mL)
31 | CC(C)(C)n1cc(C(=O)O)c(=O)c2cc([N+](=O)[O-])c(N3CCC(n4c(=O)[nH]c5cc(Cl)ccc54)CC3)cc21 | 23.1 µM (≈ 12.5 µg/mL)
32 | CC(C)(C)n1cc(C(=O)O)c(=O)c2cc([N+](=O)[O-])c(N3CCC4(CC3)OCCO4)cc21 | 29 µM (≈ 12.5 µg/mL)
33 | CCN(CC)C(=O)C1CCCN(c2cc3c(cc2[N+](=O)[O-])c(=O)c(C(=O)O)cn3C(C)(C)C)C1 (stereo unspecified) | 26.4 µM (≈ 12.5 µg/mL)
34 | O=C(O)c1cn(C2CC2)c2cc(N3CCC4(CC3)OCCO4)c([N+](=O)[O-])cc2c1=O | 15.1 µM (≈ 6.25 µg/mL)
35 | O=C(O)c1cn(-c2ccc(F)cc2)c2cc(N3CCC4(CC3)OCCO4)c([N+](=O)[O-])cc2c1=O | 26.6 µM (≈ 12.5 µg/mL)
36 | O=C(O)c1cn(C2CC2)c2cc(N3CCN(C(=O)C4COc5ccccc5O4)CC3)c([N+](=O)[O-])cc2c1=O (stereo unspecified) | 12 µM (≈ 6.25 µg/mL)
37 | COc1ccc(CC2C3=C(CCCC3)CCN2c2cc3c(cc2[N+](=O)[O-])c(=O)c(C(=O)O)cn3-c2ccc(F)cc2)cc1 (stereo unspecified) | 21.4 µM (≈ 12.5 µg/mL)
38 | O=C(O)c1cn(-c2ccc(F)cc2)c2cc(N3CCC(n4c(=O)[nH]c5cc(Cl)ccc54)CC3)c([N+](=O)[O-])cc2c1=O | 43.3 µM (≈ 25 µg/mL)
39 | CC(C)(C)n1cc(C(=O)O)c(=O)c2cc([N+](=O)[O-])c(N3CCN(Cc4ccc5c(c4)OCO5)CC3)cc21 | 24.6 µM (≈ 12.5 µg/mL)
40 | O=C(O)c1cn2c(n1)CN(c1cc3c(cc1[N+](=O)[O-])c(=O)c(C(=O)O)cn3-c1ccc(F)cc1)CC2 | 50.7 µM (≈ 25 µg/mL)
41 | COc1ccc(CC2C3=C(CCCC3)CCN2c2cc3c(cc2[N+](=O)[O-])c(=O)c(C(=O)O)cn3C(C)(C)C)cc1 (stereo unspecified) | 22.9 µM (≈ 12.5 µg/mL)
42 | CN1CCN(c2cc3c(cc2[N+](=O)[O-])c(=O)c(C(=O)O)cn3C(C)(C)C)CC1c1ccccc1 (stereo unspecified) | 64.4 µM (≈ 29.9 µg/mL)
43 | O=C(O)c1cn(C2CC2)c2cc(N3CCSCC3)c([N+](=O)[O-])cc2c1=O | 33.3 µM (≈ 12.5 µg/mL)
44 | CCN(CC)C(=O)C1CCCN(c2cc3c(cc2[N+](=O)[O-])c(=O)c(C(=O)O)cn3C2CC2)C1 (stereo unspecified) | 6.86 µM (≈ 3.13 µg/mL)
45 | O=C(O)c1cn(-c2ccc(F)cc2)c2cc(N3CCC(O)(c4ccc(Cl)cc4)CC3)c([N+](=O)[O-])cc2c1=O | 23.2 µM (≈ 12.5 µg/mL)
46 | CC(C)(C)n1cc(C(=O)O)c(=O)c2cc([N+](=O)[O-])c(N3CCN(C(=O)C4COc5ccccc5O4)CC3)cc21 (stereo unspecified) | 23.3 µM (≈ 12.5 µg/mL)
